Assay results from paper PMC4102602 (European journal of oral sciences, 2013).
Read-outs that look alike come from different tables or passages of the source.

Legend:
[1] = tested on: MC3T3-E1 osteoblast-like cells; type: cell-based, mouse; details: for maximal increase of MC3T3 cell attachment: solution phase concentrations as high as 50 – 200 μM, control = uncoated wells; for enhancement in the level of MC3T3 osteoprogenitor cell attachment: coating concentration as low as 1 μM; for enhancement in the level of MC3T3 osteoprogenitor cell attachment / EC50 / level of MC3T3 cell attachment: Fig. 2; for EC50: read-out: half-maximal effect on MC3T3 cell attachment, peptide solution phase (coating) concentration, 30,000 cells/well, serum-free, 2 h, 37°C
Outline: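 Non-tissue-culture 96-well polystyrene was coated overnight with peptide solutions, washed, aftercoated with BSA and washed again; uncoated wells served as control. MC3T3-E1 cells were grown in MEM-α with 5% FBS and 5% NCS, then plated at 30,000 cells/well in serum-free medium for 2 h at 37°C. After three PBS washes, attachment was quantified by hexosaminidase activity as % of control. Mean ± SEM, ≥3 independent cultures.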

[2] = tested on: MG63 human osteoblast-like cells; type: cell-based; details: over the range of surface concentrations shown for P3 in Fig. 3; mean ± S.E; N = at least 6
Outline: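 MG63 cells grown in MEM plus NEAA with heat-inactivated 10% FBS. 96-well non-tissue-culture polystyrene plates were coated with peptide, washed, aftercoated with BSA and washed; uncoated plates served as control. Cells were seeded at 30,000/well in serum-free medium for 2 h at 37°C, washed three times with PBS, and counted by hexosaminidase activity as percent of control. Adsorbed peptide was quantified by micro BCA at 562 nm.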

[3] = tested on: MC3T3 cells (RGD-binding integrin receptors); type: cell-based, mouse; details: for residual MC3T3 cell attachment activity after preincubating cells with RGD: 30 min preincubation, 25 μM peptide coating concentration, Fig. 4A; for cell attachment activity remaining after preincubating cells with RGD: mean ± S.E, N = 5-6
Outline: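 MC3T3 cells were preincubated in tubes for 30 min with RGD tripeptide (up to 500 μM) in serum-free medium with 0.1% BSA. FBS was then added to 10% v/v, and cells were pelleted (600 × g, 5 min) and washed twice. Cells were plated at 30,000/well on BSA-aftercoated polystyrene wells coated with 25 μM peptide for 2 h at 37°C. Attachment was read by hexosaminidase activity, as % of no-RGD control.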

[4] = tested on: MC3T3-E1 osteoblast-like cells; details: osteogenic cell attachment; cited from earlier work

hBSP peptide 279-292 [DB5]
maximal increase of MC3T3 cell attachment [1]: 150-300 % of control

hBSP peptide 278-290 [DB2]
maximal percentage increase in the attachment of MG63 cells [2]: 422 ± 41% | residual MC3T3 cell attachment activity after preincubating cells with RGD ([3]; 500 μM RGD): 10-20 % of control

hBSP peptide 278-293 [P3]
attachment potency greater than that of peptide P2 (281-290) [4]: 1-2 orders of magnitude | enhancement in the level of MC3T3 osteoprogenitor cell attachment [1]: several-fold | EC50 [1]: ~1000 nM | residual MC3T3 cell attachment activity after preincubating cells with RGD ([3]; 500 μM RGD): 10-20 % of control

hBSP peptide 279-293 [DB3]
maximal percentage increase in the attachment of MG63 cells [2]: 228 ± 14%

BSP peptide 278-302 [P4]
attachment potency greater than that of peptide P2 (281-290) [4]: 1-2 orders of magnitude

hBSP peptide 281-293 [DB1]
maximal percentage increase in the attachment of MG63 cells [2]: 371 ± 21% | maximal increase of MC3T3 cell attachment [1]: 150-300 % of control | residual MC3T3 cell attachment activity after preincubating cells with RGD ([3]; 500 μM RGD): 10-20 % of control

arg-gly-asp [RGD, reference compound]
block of the attachment of cells to the hBSP peptides ([3]; soluble RGD, MC3T3 cells): 80-90%

hBSP peptide 278-292 [DB4]
maximal percentage increase in the attachment of MG63 cells [2]: 731 ± 100% | level of MC3T3 cell attachment ([1]; 1 μM coating solution): 380 % of control | level of MC3T3 cell attachment ([1]; 10 μM coating solution, % of control): 540% | level of MC3T3 cell attachment ([1]; 50 μM coating solution, % of control): 590% | level of MC3T3 cell attachment ([1]; 100 μM coating solution, % of control): 670% | level of MC3T3 cell attachment ([1]; 200 μM coating solution, % of control): 710% | enhancement in the level of MC3T3 osteoprogenitor cell attachment [1]: several-fold | EC50 [1]: ~1000 nM | cell attachment activity remaining after preincubating cells with RGD ([3]; 1 μM RGD, MC3T3 cells): 28 ± 10% | cell attachment activity remaining after preincubating cells with RGD ([3]; 500 μM RGD, MC3T3 cells): 14 ± 9%
